# Measured values taken from ChEMBL document CHEMBL2417431, “Synthesis and evaluation of hetero- and homodimers of ribosome-targeting antibiotics: antimicrobial activity, in vitro inhibition of translation, and drug resistance” (J Med Chem, 2013).
# Experiments:
# Haemophilus influenzae = experiment: Antibacterial activity against Haemophilus influenzae ATCC 51907 by double-dilution technique; type: functional
# How it was run: (§1)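 MIC measured against each bacterial strain using a double-dilution series of each compound. Every determination was run in duplicate or triplicate.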
# Streptococcus pyogenes = experiment: Antibacterial activity against Streptococcus pyogenes Serotype M12 MGAS9429 by double-dilution technique; type: functional; how it was run: as §1
# Bacillus subtilis [1] = experiment: Antibacterial activity against Bacillus subtilis 168 by double-dilution technique; type: functional
# How it was run: (§2)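 Double-dilution series of each compound against each strain, reported as MIC. Runs done in duplicate or triplicate.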
# Escherichia coli [2] = experiment: Inhibition of protein synthesis in Escherichia coli S30 extracts after 90 mins by coupled transcription/translation assay; type: functional; conditions: 1.5 h
# How it was run: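 E. coli extract coupled transcription/translation with luciferase reporter. Reactions with varying compound concentrations ran 90 min at 37 °C, were chilled on ice, then diluted in Tris-phosphate pH 7.8 buffer containing DTT, glycerol, Triton X-100 and BSA. Luminescence was read immediately after adding luciferase reagent. IC50 came from concentration-response fits of at least two independent experiments.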
# Staphylococcus aureus [3] = experiment: Antibacterial activity against Staphylococcus aureus ATCC 29213 by double-dilution technique; type: functional; how it was run: as §2
# Bacillus cereus = experiment: Antibacterial activity against Bacillus cereus ATCC 11778 by double-dilution technique; type: functional; how it was run: as §1
# Staphylococcus aureus [4] = experiment: Antibacterial activity against Staphylococcus aureus expressing NorA by double-dilution technique; type: functional; how it was run: as §2
# Listeria monocytogenes = experiment: Antibacterial activity against Listeria monocytogenes ATCC 19115 by double-dilution technique; type: functional; how it was run: as §2
# Bacillus subtilis [5] = experiment: Antibacterial activity against Bacillus subtilis 168 harboring AAC(6')/APH(2'')-pRB374 by double-dilution technique; type: functional
# [6] = test system: Mycolicibacterium smegmatis; experiment: Antibacterial activity against Mycobacterium smegmatis str. MC2 155 by double-dilution technique; type: functional
# Bacillus anthracis = experiment: Antibacterial activity against Bacillus anthracis 34F2 Sterne by double-dilution technique; type: functional; how it was run: as §2
# Escherichia coli [7] = experiment: Antibacterial activity against Escherichia coli MC1061 by double-dilution technique; type: functional; how it was run: as §2
# [8] = test system: Staphylococcus epidermidis; experiment: Antibacterial activity against biofilm negative Staphylococcus epidermidis ATCC 12228 by double-dilution technique; type: functional; how it was run: as §1
# [9] = Drug metabolism assessed as aminoglycoside 2'-N-acetyltransferase Ic (unknown origin)-mediated conversion at 100 uM by micro plate reader analysis relative to tobramycin; type: ADME
# How it was run: (§3)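 Ellman assay: CoASH release coupled to DTNB (2 mM), read at 412 nm every 30 s for 1 h at 25 °C. Compound at 100 μM. Conditions by enzyme: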
# [10] = Drug metabolism assessed as aminoglycoside 3-N-acetyltransferase AAC(3)-IV (unknown origin)-mediated conversion at 100 uM by micro plate reader analysis relative to tobramycin; type: ADME; how it was run: as §3
# [11] = Drug metabolism assessed as enhanced intracellular survival protein (unknown origin)-mediated conversion at 100 uM by micro plate reader analysis relative to tobramycin; type: ADME; how it was run: as §3
Structure (SMILES),MIC (Haemophilus influenzae) [µg/mL],MIC (Streptococcus pyogenes) [µg/mL],MIC (Bacillus subtilis [1]) [µg/mL],IC50 (Escherichia coli [2]) [µM],MIC (Staphylococcus aureus [3]) [µg/mL],MIC (Bacillus cereus) [µg/mL],MIC (Staphylococcus aureus [4]) [µg/mL],MIC (Listeria monocytogenes) [µg/mL],MIC (Bacillus subtilis [5]) [µg/mL],MIC [6] [µg/mL],MIC (Bacillus anthracis) [µg/mL],MIC (Escherichia coli [7]) [µg/mL],MIC [8] [µg/mL],fold change (FC) [9],fold change (FC) [10],fold change (FC) [11]
CCC[C@@H]1C[C@@H](C(=O)N[C@H]([C@H]2O[C@H](SC)[C@H](O)[C@@H](O)[C@H]2O)[C@@H](C)SCCOCCSSCCOCCSCC(=O)N[C@@H](CO)[C@H](O)c2ccc([N+](=O)[O-])cc2)N(C)C1,150,> 128,2.3,18.3,0.6,2.3,< 0.3,4.7,> 150,18.8,< 0.3,4.7,2,–,–,–
CCC[C@@H]1C[C@@H](C(=O)N[C@H]([C@H]2O[C@H](SC)[C@H](O)[C@@H](O)[C@H]2O)[C@@H](C)SCCOCCSCC(=O)N[C@H](CO)[C@H](O)c2ccc([N+](=O)[O-])cc2)N(C)C1,75,> 128,18.8,14.7,18.8,18.8,18.8,75,> 150,> 150,2.3,9.4,4,–,–,–
NC[C@H]1O[C@H](O[C@H]2[C@H](O)[C@@H](O[C@@H]3O[C@H](CSCCOCCSSCCOCCSCC(=O)N[C@H](CO)[C@H](O)c4ccc([N+](=O)[O-])cc4)[C@@H](O)[C@H](N)[C@H]3O)[C@H](N)C[C@@H]2N)[C@H](N)C[C@@H]1O,37.5,16,4.7,1,150,150,9.4,18.8,150,4.7,75,4.7,16,1.6,1.4,2.6
NC[C@H]1O[C@H](O[C@H]2[C@H](O)[C@@H](O[C@@H]3O[C@H](CSCCOCCSCC(=O)N[C@H](CO)[C@H](O)c4ccc([N+](=O)[O-])cc4)[C@@H](O)[C@H](N)[C@H]3O)[C@H](N)C[C@@H]2N)[C@H](N)C[C@@H]1O,150,8,150,1.49,> 150,> 150,> 150,> 150,> 150,18.8,> 150,> 150,8,2,1.8,2.9
O=C(CSCCOCCSSCCOCCSCC(=O)N[C@H](CO)[C@H](O)c1ccc([N+](=O)[O-])cc1)N[C@H](CO)[C@H](O)c1ccc([N+](=O)[O-])cc1,150,> 128,150,25.6,0.6,75,> 150,9.4,> 150,> 150,75,18.8,> 64,–,–,–
O=C(CSCCOCCSCC(=O)N[C@H](CO)[C@H](O)c1ccc([N+](=O)[O-])cc1)N[C@H](CO)[C@H](O)c1ccc([N+](=O)[O-])cc1,> 150,> 128,> 150,32.9,> 150,> 150,> 150,> 150,> 150,> 150,> 150,> 150,> 64,–,–,–
NC[C@H]1O[C@H](O[C@H]2[C@H](O)[C@@H](O[C@@H]3O[C@H](CSCCOCCSSCCOCCSC[C@H]4O[C@@H](O[C@@H]5[C@@H](O)[C@H](O[C@H]6O[C@H](CN)[C@@H](O)C[C@H]6N)[C@@H](N)C[C@H]5N)[C@H](O)[C@@H](N)[C@@H]4O)[C@@H](O)[C@H](N)[C@H]3O)[C@H](N)C[C@@H]2N)[C@H](N)C[C@@H]1O,9.4,64,0.6,0.27,37.5,75,9.4,37.5,37.5,2.3,37.5,18.8,16,2.4,2,4.1
CCC[C@@H]1C[C@@H](C(=O)N[C@H]([C@H]2O[C@H](SC)[C@H](O)[C@@H](O)[C@H]2O)[C@@H](C)SCCOCCSSCCOCCS[C@H](C)[C@H](NC(=O)[C@@H]2C[C@@H](CCC)CN2C)[C@H]2O[C@H](SC)[C@H](O)[C@@H](O)[C@H]2O)N(C)C1,37.5,> 128,2.3,6.1,0.6,2.3,0.6,4.7,> 150,18.8,2.3,9.4,1,–,–,–
O=C(CSCCOCCS)N[C@H](CO)[C@H](O)c1ccc([N+](=O)[O-])cc1,> 150,128,> 150,48.7,> 150,150,> 150,> 150,> 150,> 150,150,37.5,> 128,–,–,–
CCC[C@@H]1C[C@@H](C(=O)N[C@H]([C@H]2O[C@H](SC)[C@H](O)[C@@H](O)[C@H]2O)[C@@H](C)SCCOCCS)N(C)C1,75,2,9.4,> 100,4.7,9.4,1.2,37.5,> 150,75,2.3,37.5,4,–,–,–
NC[C@H]1O[C@H](O[C@H]2[C@H](O)[C@@H](O[C@@H]3O[C@H](CSCCOCCS)[C@@H](O)[C@H](N)[C@H]3O)[C@H](N)C[C@@H]2N)[C@H](N)C[C@@H]1O,37.5,128,2.3,0.43,75,150,18.8,18.8,75,2.3,37.5,18.8,16,–,–,–
"CCC[C@@H]1C[C@@H](C(=O)NC([C@H]2O[C@H](SC)[C@H](O)[C@@H](O)[C@H]2O)[C@@H](C)SCCOCCSSCCOCCSC[C@H]2O[C@@H](O[C@@H]3[C@@H](O)[C@H](O[C@H]4O[C@H](CN)[C@@H](O)C[C@H]4N)[C@@H](N)C[C@H]3N)C(O)[C@@H](N)[C@@H]2O)N(C)C1 (single isomer, unassigned)",75,64,1.2,0.98,2.3,9.4,4.7,18.8,150,4.7,2.3,4.7,2,1.6,1.4,2.6
O=C(N[C@H](CO)[C@H](O)c1ccc([N+](=O)[O-])cc1)C(Cl)Cl [CHLORAMPHENICOL],0.6,4,2.3,6.4,9.4,4.7,4.7,9.4,1.2,18.8,4.7,< 0.3,8,–,–,–
CCC[C@@H]1C[C@@H](C(=O)N[C@@H]([C@H]2O[C@H](SC)[C@H](O)[C@@H](O)[C@H]2O)[C@H](C)Cl)N(C)C1 [CLINDAMYCIN],4.7,1,–,18.1,–,–,–,4.7,> 150,9.4,< 0.3,2.3,1,–,–,–
NC[C@H]1O[C@H](O[C@H]2[C@H](O)[C@@H](O[C@H]3O[C@H](CO)[C@@H](O)[C@H](N)[C@H]3O)[C@H](N)C[C@@H]2N)[C@H](N)C[C@@H]1O [TOBRAMYCIN],18.8,64,2.3,0.015,37.5,75,9.4,18.8,9.4,0.6,9.4,9.4,0.3,–,–,–
